From ChEMBL document CHEMBL1122366, “Potential antiatherosclerotic agents. 3. Substituted benzoic and non benzoic acid analogues of cetaben” (1983)
Several values for one entry are separate records, joined by “and”; a condition that tells them apart may be missing. Identical values can stand only once.

Columns and labels:
Rattus norvegicus [1] = assay: In vivo triglyceride lowering activity when dosed at 0.03 % of the diet; format: functional
Method in brief: (§1)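 Normal rats were dosed in the diet. Serum sterol and triglyceride levels were measured and expressed as the mean percent of control values. Significance versus control was reported at p < 0.05, 0.01 and 0.001.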

Rattus norvegicus [2] = assay: In vivo sterol lowering activity when dosed as 0.01 % of the diet; format: functional; method in brief: as §1
Rattus norvegicus [3] = assay: In vivo sterol lowering activity when dosed as 0.03 % of the diet; format: functional; method in brief: as §1
Rattus norvegicus [4] = assay: In vivo sterol lowering activity at dose of 0.10 % of the diet; format: functional; method in brief: as §1
Rattus norvegicus [5] = assay: In vivo triglyceride lowering activity when dosed as 0.01 % of the diet; format: functional; method in brief: as §1
Rattus norvegicus [6] = assay: In vivo triglyceride lowering activity dosed at 0.10 % of the diet.; format: functional; method in brief: as §1
[7] = biological target: T1, Sterol O-acyltransferase 1 (Rattus norvegicus) (UniProt O70536); assay: In vitro inhibition of acyl coenzyme A:cholesterol acyltransferase; set-up: concentration or dose not given beside the values; settings: concentration not given here
T1 sequence (whole entry): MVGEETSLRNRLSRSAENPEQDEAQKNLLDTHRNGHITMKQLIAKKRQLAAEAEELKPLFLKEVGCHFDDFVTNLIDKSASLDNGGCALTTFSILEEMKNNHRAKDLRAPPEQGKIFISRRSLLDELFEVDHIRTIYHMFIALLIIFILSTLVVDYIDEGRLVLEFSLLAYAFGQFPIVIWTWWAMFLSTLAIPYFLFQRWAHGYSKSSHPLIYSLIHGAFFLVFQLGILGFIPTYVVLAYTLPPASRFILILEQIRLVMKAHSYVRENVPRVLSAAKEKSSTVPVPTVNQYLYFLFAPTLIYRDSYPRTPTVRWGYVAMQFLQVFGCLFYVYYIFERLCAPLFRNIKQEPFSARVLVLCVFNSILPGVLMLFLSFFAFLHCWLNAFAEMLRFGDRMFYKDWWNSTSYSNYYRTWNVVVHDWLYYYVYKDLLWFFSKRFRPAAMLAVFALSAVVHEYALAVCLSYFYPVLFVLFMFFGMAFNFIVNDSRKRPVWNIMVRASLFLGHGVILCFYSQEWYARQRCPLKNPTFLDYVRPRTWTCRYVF
Method in brief: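 Enzyme fatty acyl-CoA:cholesterol acyltransferase (ACAT), assayed in vitro at a single drug concentration of 5.2 μg/mL. The value is the mean percent inhibition of enzyme activity.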

Row | Compound | serum triglyceride level, percent of control (Rattus norvegicus [1]) | serum sterol level, % of control (Rattus norvegicus [2]) | serum sterol level, percent of control (Rattus norvegicus [3]) | serum sterol level, percent of control (Rattus norvegicus [4]) | serum triglyceride level, percent of control (Rattus norvegicus [5]) | serum triglyceride, percent of control (Rattus norvegicus [6]) | inhibition [7] [%]
1 | Br.CCCCCCCCCCCCCCCCNc1ccc(COC(C)=O)cc1 | 135% | 93% | 92% | <85% | 79% | 114% | –
2 | CCCCCCCCCCCCCCCCNc1ccc(C(=O)O)c(Cl)c1 | 109% | 100% | 95% | 95% | 113% | 101% | –
3 | CCCCCCCCCCCCCCCCN(CC)c1ccc(C(=O)O)cc1 | <63% | <74% | <60% | <86% | <78% | 98% | –
4 | CCCCCCCCCCCCCCCCN(C(C)=O)c1ccc(COC(C)=O)cc1 | <71% | 97% | 93% | 95% | <70% | 80% | –
5 | CCCCCCCCCCCCCCCCN(CCCCCCCCCCCCCCCC)c1ccc(C(=O)O)c2ccccc12 | 99% | 111% | 109% | 101% | 100% | 112% | –
6 | CCCCCCCCCCCCCCCCNc1ccc(C(=O)OCC(COC)OC)cc1 (configuration not stated) | 62% | – | 83% | 82% | – | 70% | < 24
7 | CCCCCCCCCCCCCCCCNc1ccc(C(=O)CCC(=O)OC)cc1 | 93% | – | <81% | <84% | – | 86% | 7
8 | CCCCCCCCCCCCCCCCNc1ccc(C(=O)NS(=O)(=O)c2ccc(C)cc2)cc1 | <35% | 89% | <56% | <61% | <86% | <40% | –
9 | CCCCCCCCCCCCCCCCN(C)c1ccc(C(=O)OCC)cc1 | <73% | <70% | 84% | <74% | <64% | 78% | –
10 | CCCCCCCCCCCCCCCCNc1ccc(C(=O)OCC)cc1C | 94% | 92% | <87% | 103% | 81% | 95% | –
11 | CCCCCCCCCCCCCCCCN(CC)c1ccc(C(=O)[O-])cc1.[Na+] | – | 114% | 116% | 116% | – | – | –
12 | CCCCCCCCCCCCCCCCNc1ccc(CO)cc1 | 117% | 98% | 95% | 95% | 110% | 91% | –
13 | CCCCCCCCCCCCCCCCNc1ccc(C(=O)O)cc1 [CETABEN] | <45% | <72% | <71% | <54% | <71% | <31% | –
14 | CCCCCCCCCCCCCCCCNc1ccc(CC(=O)O)cc1 | 81% | 93% | 87% | 87% | 76% | <63% | –
15 | CCCCCCCCCCCCCCCCCCN(CC)c1ccc(C(=O)O)cc1 | 102% | 102% | 102% | 108% | 85% | 103% | –
16 | CCCCCCCCCCCCCCCCNc1ccc(C(=O)[N-]S(=O)(=O)c2ccc(C)cc2)cc1.[Na+] | <37% | <64% | <52% | <48% | <52% | <32% | –
17 | CCCCCCCCCCCCCCN(C)c1ccc(C(=O)O)cc1 | 92% | 97% | 94% | 97% | 82% | 103% | –
18 | CCCCCCCCCCCCCCCCCN(CC)c1ccc(C(=O)O)cc1 | 108% | 98% | 98% | 95% | 126% | 106% | –
19 | CCCCCCCCCCCCCCCCN(C(C)=O)c1ccc(C(=O)O)cc1 | 107% | 105% | 105% | 103% | 109% | 121% | –
20 | CCCCCCCCCCCCCCCCNc1ccc(C(=O)OCCN(C)C)cc1.Cl | 73% | 99% | <92% | 92% | 77% | <59% | –
21 | CCCCCCCCCCCCCCCCNc1ccc(C(N)=O)cc1 | – | 100% | 102% | <86% | – | 114% | –
22 | CCCCCCCCCCCCCCCCNc1ccc(C(=O)O)cc1Br | 96% and 99% | 92% and 101% | 100% and 99% | 93% and 97% | 95% and 104% | 91% and 100% | –
23 | CCCCCCCCCCCCCCCCNc1ccc(C(=O)OCC(O)CO)cc1.Cl (configuration not stated) | <49% | <88% | 92% | <69% | 98% | <30% | –
24 | CCCCCCCCCCCCCCCCN(C)c1ccc(C(=O)O)cc1 | <66% | 85% | 92% | 85% | <81% | 56% | –
25 | CCCCCCCCCCCCCCCCNc1ccc(C(=O)N2CCCC2)cc1 | – | 113% | 98% | 101% | 75% | 95% | 59
26 | CCCCCCCCCCCCCCCCCN(C)c1ccc(C(=O)O)cc1 | 134% | 97% | 98% | 98% | 98% | 109% | –
27 | CCCCCCCCCCCCCCCCN(CC(=O)O)c1ccc(C(=O)O)cc1 | 100% | 105% | 109% | 93% | 105% | 99% | –
28 | CCCCCCCCCCCCCCCCNCc1ccc(C(=O)O)cc1 | 91% | 97% | <89% | <88% | 86% | 96% | –
29 | C=CCOC(=O)c1ccc(NCCCCCCCCCCCCCCCC)cc1 | <60% | 94% | 103% | <81% | – | <70% | < 40
